Experimental findings from ChEMBL document CHEMBL3994591, “Novel ferulic amide derivatives with tertiary amine side chain as acetylcholinesterase and butyrylcholinesterase inhibitors: The influence of carbon spacer length, alkylamine and aromatic group” (Eur J Med Chem, 2017) are described below.

The target in one data set is Cholinesterase (Homo sapiens, UniProt P06276). Nature of the data set: Inhibition of butyrylcholinesterase (unknown origin) using butyrylthiocholine iodide as substrate after 25 mins by Ellmann method. In outline:
(§1)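 Modified Ellman assay, triplicate. Compounds dissolved in Tween 80, diluted with water to five concentrations. Mix: enzyme […], substrate (acetylthiocholine iodide or butyrylthiocholine iodide) and test compound in phosphoric acid buffer, pH 8.0, 0.1 mol/L. Incubated 25 min at 30 °C, then terminated. IC50 reported as mean ± SD of three experiments.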

For the next data set, the species on record is Homo sapiens. Nature of the data set: Selectivity index, ratio of IC50 for butyrylcholinesterase (unknown origin) to IC50 for acetylcholinesterase (unknown origin).
A short description of data set [1]: Inhibition of carboxylesterase (unknown origin) using 4-nitrophenyl acetate as substrate by UV-Vis spectrophotometer. The arrangement: species or system Homo sapiens. The procedure, abridged: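 Read-out was 4-nitrophenol released by CaE hydrolysis of 1.0 mmol/L 4-nitrophenyl acetate, measured at 405 nm. Reactions ran in 100 mmol/L potassium phosphate buffer, pH 8.0, at 25 °C. CaE activity was taken as proportional to 4-nitrophenol concentration.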

Data set [2] is described as follows: Octanol-water partition coefficient, log P of the compound at pH 7.4 by shake flask method. It counts as physicochemical. In outline:
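Shake flask partition between octanol and PBS (pH 7.4). Mixture shaken at 37 °C overnight, then centrifuged at 2000 rpm for 20 min. Phases analysed by C18 HPLC with methanol-0.1% TEA (85:15, v/v) at 1.0 mL/min and 32 °C, detection at 322 nm. Run in triplicate, log P calculated.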

The target of a further data set is Acetylcholinesterase (Homo sapiens, UniProt P22303). The data set is described as follows: Inhibition of acetylcholinesterase (unknown origin) using acetylthiocholine iodide as substrate after 25 mins by Ellmann method. The procedure, abridged: as §1

Molecules are shown by their SMILES. A value given as a limit tells only on which side of the number the result lay.

Cholinesterase, sequence (P06276 whole entry): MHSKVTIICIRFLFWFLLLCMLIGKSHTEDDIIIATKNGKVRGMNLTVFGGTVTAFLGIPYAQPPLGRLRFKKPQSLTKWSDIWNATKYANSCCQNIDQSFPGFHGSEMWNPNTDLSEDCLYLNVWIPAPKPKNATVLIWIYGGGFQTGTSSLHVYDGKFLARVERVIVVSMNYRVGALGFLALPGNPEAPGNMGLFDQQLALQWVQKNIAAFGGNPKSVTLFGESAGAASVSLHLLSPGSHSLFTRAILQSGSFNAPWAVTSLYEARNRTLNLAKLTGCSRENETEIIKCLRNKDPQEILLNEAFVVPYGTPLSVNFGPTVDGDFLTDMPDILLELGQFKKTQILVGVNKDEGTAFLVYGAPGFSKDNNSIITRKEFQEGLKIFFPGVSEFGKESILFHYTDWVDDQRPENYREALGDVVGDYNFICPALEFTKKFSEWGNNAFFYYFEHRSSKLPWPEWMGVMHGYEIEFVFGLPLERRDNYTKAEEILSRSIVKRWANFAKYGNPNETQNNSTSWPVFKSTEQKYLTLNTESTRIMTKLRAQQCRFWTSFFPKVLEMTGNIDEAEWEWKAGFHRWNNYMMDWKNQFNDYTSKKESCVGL
Acetylcholinesterase, sequence (P22303 whole entry): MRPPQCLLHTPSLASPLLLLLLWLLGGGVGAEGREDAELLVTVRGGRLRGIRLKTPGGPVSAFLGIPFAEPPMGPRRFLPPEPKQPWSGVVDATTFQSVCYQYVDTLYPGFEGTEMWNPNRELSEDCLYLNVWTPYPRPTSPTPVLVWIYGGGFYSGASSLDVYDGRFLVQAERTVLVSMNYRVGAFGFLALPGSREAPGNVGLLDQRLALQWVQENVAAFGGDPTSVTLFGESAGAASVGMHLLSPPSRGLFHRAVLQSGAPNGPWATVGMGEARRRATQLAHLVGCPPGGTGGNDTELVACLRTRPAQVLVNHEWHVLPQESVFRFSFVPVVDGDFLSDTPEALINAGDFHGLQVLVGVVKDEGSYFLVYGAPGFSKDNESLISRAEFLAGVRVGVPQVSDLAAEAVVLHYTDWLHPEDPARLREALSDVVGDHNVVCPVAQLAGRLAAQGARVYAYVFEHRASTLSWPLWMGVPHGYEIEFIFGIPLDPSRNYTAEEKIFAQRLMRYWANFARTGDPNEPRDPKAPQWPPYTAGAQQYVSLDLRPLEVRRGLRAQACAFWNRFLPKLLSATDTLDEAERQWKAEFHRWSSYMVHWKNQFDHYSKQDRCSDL

In the case of `COc1cc(/C=C/C(=O)Nc2ccccc2)ccc1OCCCN1CCCCC1`, the IC50 against Cholinesterase was 4.78 µM; in data set [1] it was over 500 µM; on Acetylcholinesterase, 14.5 µM. Further, the Ratio IC50 in the data set listed under Homo sapiens came out at 0.33. The same compound came in with a logD in data set [2] of 1.58.
In the same order, the values of `COc1cc(/C=C/C(=O)Nc2ccccc2)ccc1OCCN(C)C` are 23.3 µM, over 500 µM, 23.2 µM, 1 and 1.5.
Taken in the same sequence, the figures for `CCN(CC)CCOc1ccc(/C=C/C(=O)Nc2ccccc2)cc1OC` were 11.5 µM, over 500 µM, 41.1 µM, 0.28 and 1.53.
In the same order, the values of `COc1cc(/C=C/C(=O)Nc2ccccc2)ccc1OCCN1CCCC1` are 12.7 µM, over 500 µM, 35.1 µM, 0.36 and 1.54.
Turning to `CCOC(=O)/C=C/c1ccc(OCCCCCCN2CCCC2)c(OC)c1`, the IC50 was 377 µM on Cholinesterase, over 500 µM in data set [1] and 5.05 µM at Acetylcholinesterase. Moreover, the Ratio IC50 in the data set listed under Homo sapiens stood at 74.6. For the same compound, the logD in data set [2] stood at 1.82.
Taken in the same sequence, the figures for `CCN(CC)CCCCCOc1ccc(/C=C/C(=O)Nc2ccccc2)cc1OC` were 22.1 µM, over 500 µM, 19 µM, 1.17 and 1.63.
Taken in the same sequence, the figures for `COc1cc(/C=C/C(=O)O)ccc1OCCCCCCN1CCCC1` were 287 µM, over 500 µM, 69.9 µM, 4.1 and 1.29.
In the same order, the values of `COc1cc(/C=C/C(=O)Nc2ccccc2)ccc1OCCCCN1CCCC1` are 3.83 µM, over 500 µM, 24.4 µM, 0.16 and 1.6.
`COc1cc(/C=C/C(=O)Nc2ccccc2)ccc1OCCCCCCCCN(C)C`: the IC50 is 10.4 µM against Cholinesterase, over 500 µM in data set [1] and 8.95 µM on Acetylcholinesterase. Moreover, the Ratio IC50 in the data set filed under Homo sapiens was 1.16. The same compound showed a logD in data set [2] of 1.74.
In the same order, the values of `CCOC(=O)/C=C/c1ccc(OCCCCCCN2CCCCC2)c(OC)c1` are 41.8 µM, over 500 µM, 2.65 µM, 15.8 and 1.81.
As to `COc1cc(/C=C/C(=O)Nc2ccccc2)ccc1OCCN1CCCCC1`, the IC50 is 2.34 µM against Cholinesterase, over 500 µM in data set [1] and 19.4 µM at Acetylcholinesterase. Also, in the data set listed under Homo sapiens, the Ratio IC50 was 0.12. Further, in data set [2], the log distribution coefficient (logD) was found to be 1.56.
In the same order, the values of `COc1cc(/C=C/C(=O)O)ccc1OCCCCCCN1CCCCC1` are 146 µM, over 500 µM, 45.6 µM, 3.2 and 1.32.
In the same order, the values of `CCOC(=O)/C=C/c1ccc(OCCCCCCN(CC)CC)c(OC)c1` are 11.4 µM, over 500 µM, 1.94 µM, 5.87 and 1.8.
In the same order, the values of `COc1cc(/C=C/C(=O)Nc2ccccc2)ccc1OCCCCCCCCCCN1CCCC1` are 2.99 µM, over 500 µM, 13.5 µM, 0.22 and 1.86.
As to `COc1cc(/C=C/C(=O)Nc2ccccc2)ccc1OCCCCN1CCCCC1`, the IC50 is 5.69 µM on Cholinesterase, over 500 µM in data set [1] and 7.14 µM against Acetylcholinesterase. In addition, in the data set filed under Homo sapiens, the Ratio IC50 amounted to 0.8. For the same compound, the pH-dependent lipophilicity (logD) in data set [2] came out at 1.61.
For the compound `CCN(CC)CCCOc1ccc(/C=C/C(=O)Nc2ccccc2)cc1OC`, the results for the IC50 (at Cholinesterase; in data set [1]; at Acetylcholinesterase) were 16.9 µM, over 500 µM and 23.7 µM, respectively. The Ratio IC50 in the data set listed under Homo sapiens was found to be 0.71. Further, in data set [2], the logD came to 1.57.
Regarding `COc1cc(/C=C/C(=O)Nc2ccccc2)ccc1OCCCCN(C)C`, the 50% inhibitory concentration (IC50) was 25.9 µM against Cholinesterase, over 500 µM in data set [1] and 100 µM against Acetylcholinesterase. For the same compound, the Ratio IC50 in the data set listed under Homo sapiens is 0.26. Moreover, the log distribution coefficient (logD) in data set [2] turned out to be 1.57.
For the compound `COc1cc(/C=C/C(=O)Nc2ccccc2)ccc1OCCCCCCCCN1CCCCC1`, the 50% inhibitory concentration (IC50) was 5.45 µM against Cholinesterase, over 500 µM in data set [1] and 4.12 µM on Acetylcholinesterase. Further, the Ratio IC50 in the data set filed under Homo sapiens came to 1.32. Moreover, in data set [2], the log distribution coefficient (logD) amounted to 1.79.
Taken in the same sequence, the figures for `COc1cc(/C=C/C(=O)Nc2ccccc2)ccc1OCCCCCN1CCCCC1` were 5.9 µM, over 500 µM, 4.8 µM, 1.23 and 1.65.
In the same order, the values of `COc1cc(/C=C/C(=O)Nc2ccccc2)ccc1OCCCCCCCCCCN(C)C` are 20.6 µM, over 500 µM, 9.93 µM, 2.07 and 1.8.
Taken in the same sequence, the figures for `CCN(CC)CCCCOc1ccc(/C=C/C(=O)Nc2ccccc2)cc1OC` were 25.1 µM, over 500 µM, 41.6 µM, 0.6 and 1.59.
Turning to `COc1cc(/C=C/C(=O)Nc2ccccc2)ccc1OCCCN1CCCC1`, the figures for the 50% inhibitory concentration (IC50) (on Cholinesterase; in data set [1]; on Acetylcholinesterase) were 14.2 µM, over 500 µM and 37.1 µM, respectively. Further, the Ratio IC50 in the data set listed under Homo sapiens came to 0.38. The same compound displayed a log distribution coefficient (logD) in data set [2] of 1.57.
In the same order, the values of `COc1cc(/C=C/C(=O)Nc2ccccc2)ccc1OCCCCCN(C)C` are 12.1 µM, over 500 µM, 33 µM, 0.37 and 1.61.
Taken in the same sequence, the figures for `CCOC(=O)/C=C/c1ccc(OCCCCCCCCN(CC)CC)c(OC)c1` were 13 µM, over 500 µM, 1.56 µM, 8.37 and 1.98.
In the same order, the values of `CCN(CC)CCCCCCOc1ccc(/C=C/C(=O)O)cc1OC` are 263 µM, over 500 µM, 2.67 µM, 98.6 and 1.29.
Take `CCN(CC)CCCCCCCCCCOc1ccc(/C=C/C(=O)Nc2ccccc2)cc1OC`: the half-maximal inhibitory concentration (IC50) at Cholinesterase is 8.47 µM; in data set [1] it was over 500 µM; on Acetylcholinesterase, 14.9 µM. Further, the Ratio IC50 in the data set listed under Homo sapiens turned out to be 0.57. Further, the log distribution coefficient (logD) in data set [2] amounted to 1.83.
With `CCN(CC)CCCCCCCCOc1ccc(/C=C/C(=O)Nc2ccccc2)cc1OC`, the values for the IC50 (on Cholinesterase; in data set [1]; on Acetylcholinesterase) were 3.98 µM, over 500 µM and 1.36 µM, respectively. For the same compound, in the data set listed under Homo sapiens, the Ratio IC50 is 2.93. This compound returned a logD in data set [2] of 1.75.
Taken in the same sequence, the figures for `COc1cc(/C=C/C(=O)Nc2ccccc2)ccc1OCCCCCN1CCCC1` were 4.78 µM, over 500 µM, 6.21 µM, 0.77 and 1.64.
As for `CCN(C)C(=O)Oc1cccc([C@H](C)N(C)C)c1` [RIVASTIGMINE], the IC50 in data set [1] turned out to be 31.1 µM. The compound further came in with a pH-dependent lipophilicity (logD) in data set [2] of 1.68.
Consider `CCN(CC)CCCCCCCCOc1ccc(/C=C/C(=O)O)cc1OC`, for which the IC50 is 302 µM against Cholinesterase, over 500 µM in data set [1] and 3.18 µM against Acetylcholinesterase. For the same compound, the Ratio IC50 in the data set filed under Homo sapiens worked out at 95.1. The compound further came in with a logD in data set [2] of 1.51.
Taken in the same sequence, the figures for `COc1cc(/C=C/C(=O)Nc2ccccc2)ccc1OCCCCCCN(C)C` were 6.72 µM, over 500 µM, 8.4 µM, 0.8 and 1.69.
Taken in the same sequence, the figures for `COc1cc(/C=C/C(=O)Nc2ccccc2)ccc1OCCCN(C)C` were 20 µM, over 500 µM, 33.9 µM, 0.59 and 1.55.
Taken in the same sequence, the figures for `COc1cc(/C=C/C(=O)Nc2ccccc2)ccc1OCCCCCCCCCCN1CCCCC1` were 4.84 µM, over 500 µM, 11.1 µM, 0.44 and 1.83.
Consider `CCN(CC)CCCCCCOc1ccc(/C=C/C(=O)Nc2ccccc2)cc1OC`, for which the IC50 at Cholinesterase was 4.86 µM; in data set [1], over 500 µM; at Acetylcholinesterase, 1.83 µM. In addition, the Ratio IC50 in the data set filed under Homo sapiens was 2.66. In addition, the logD in data set [2] is 1.7.
`COc1cc(/C=C/C(=O)Nc2ccccc2)ccc1OCCCCCCCCN1CCCC1`: the IC50 against Cholinesterase was 4.03 µM; in data set [1], over 500 µM; at Acetylcholinesterase, 2.91 µM. Besides, in the data set listed under Homo sapiens, the Ratio IC50 is 1.38. In data set [2], this compound showed a logD of 1.78.
Take `COc1cc(/C=C/C(=O)Nc2ccccc2)ccc1O`: the IC50 (on Cholinesterase; in data set [1]; against Acetylcholinesterase) was over 500 µM in each case. The compound also displayed a logD in data set [2] of 1.42.
